Source: ChEMBL document CHEMBL1124846, “Synthesis, antiproliferative, and antiviral activity of certain 4-substituted and 4,5-disubstituted 7-[(1,3-dihydroxy-2-propoxy)methyl]pyrrolo[2,3-d]pyrimidines” (J Med Chem, 1990)
Where “and” joins values, the source holds several entries; their conditions need not be identical. Equal entries are not always repeated.

Legend:
Human betaherpesvirus 5 = experiment: Inhibition of human cytomegalovirus (HCMV) in plaque reduction assay; type: functional, organism-based
Outline: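 HCMV Towne strain (plaque-purified P0) plaque reduction in HFF monolayers in MEM(E) with 10% FBS. Inoculum held about 50 PFU, with compound dissolved in the overlay medium. IC50 came from linear regression of percent inhibition against log concentration, with ganciclovir or acyclovir positive controls in every set; two to five experiments.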

[1] = Cytotoxic activity against HFF cells.; type: cell-based; settings: Homo sapiens
Outline: (§1)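 Cytotoxicity was scored visually in uninfected HFF or BSC-1 monolayers within the plaque-reduction assays. Drug-induced cytopathology was read at 35- and 60-fold magnification on a 0 to 4+ scale on the day plaques were stained and counted.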

Neoplastic cell line = experiment: Cytotoxic activity against KB cells.; type: cell-based; settings: Homo sapiens
Outline: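 KB cells (human oral epidermoid carcinoma) grown in MEM(H) with 5% FBS. Compound effect on incorporation of radiolabelled precursors into DNA, RNA and protein was measured. IC50s came from linear regression of percent inhibition against log concentration, and the three IC50s were averaged.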

L1210 [2] = experiment: In vitro inhibition of L1210 cell growth.; type: functional, Mus musculus; set-up: concentration or dose not given beside the values
Outline: (§2)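 Murine L1210 leukemia cells in static suspension culture in Fischer's medium with compound for 4 days. Growth rate is the ratio of control to treated population doubling time; where the rate changed, the final rate was used. IC50 is the concentration giving 50% of control growth rate; single-concentration value at 100 μM.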

L1210 [3] = experiment: In vitro inhibition of L1210 cell growth to half of the control rate; type: functional, cell-based; settings: Mus musculus; outline: as §2
Human alphaherpesvirus 1 = experiment: Inhibition of herpes simplex virus (HSV-1) in plaque reduction assay; type: functional, organism-based
Outline: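 HSV-1 S-148 strain plaque reduction in BSC-1 monkey kidney monolayers, with about 100 PFU inoculum and compound dissolved in the overlay medium. IC50 came from linear regression of percent inhibition against log concentration, with a positive control in each set.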

[4] = Cytotoxic activity against BSC cells; type: cell-based; settings: Cercopithecidae; outline: as §1

Row | Compound | IC50 (Human betaherpesvirus 5) | IC50 (Human betaherpesvirus 5; Human betaherpesvirus 5) | IC50 [1] | IC50 (Neoplastic cell line) | Activity (L1210 [2]) | IC50 (L1210 [3]) | IC50 (Human alphaherpesvirus 1) | IC50 [4]
1 | OC[C@H]1O[C@@H](n2cc(Br)c3c(NO)ncnc32)[C@H](O)[C@@H]1O | 3 µM | 5.6 µM | > 100 µM | > 100 µM | 10% | 25 µM | – | –
2 | OCC(CO)OCn1cc(Cl)c2c(NO)ncnc21 | 56 µM and 24 µM and 50 µM | – | > 100 µM | – | 41% | 75 µM | – | –
3 | Cc1cn(COC(CO)CO)c2ncnc(N)c12 | – | > 100 µM | > 100 µM | – | 73% | > 100 µM | > 100 µM | –
4 | OCC(CO)OCn1ccc2c(NO)ncnc21 | – | > 100 µM | > 100 µM | – | 100% | – | – | –
5 | Nc1ncnc2c1ccn2COC(CO)CO | – | > 100 µM | > 100 µM | – | 106% | – | > 100 µM | > 100 µM
6 | OCC(CO)OCn1cc(I)c2c(NO)ncnc21 | 18 µM and 3.2 µM | – | > 100 µM | – | 11% | 39 µM | 30 µM | –
7 | CCNc1ncnc2c1c(Br)cn2COC(CO)CO | – | > 100 µM | > 100 µM | – | 95% | – | > 100 µM | > 100 µM
8 | OCC(CO)OCn1ccc2cncnc21 | – | > 100 µM | > 100 µM | – | 100% | – | – | –
